From the array DNA melting data of Ke et al. (doi:10.1101/2024.01.08.574731)

How the values were obtained:
[1] = folding enthalpy; higher = less favourable; fluorescence melt of hairpins on a sequencing array, two-state fit; conditions: sodium 0.088 M
How it was run: (§1)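 Library hairpins on a sequenced MiSeq flow cell carried annealed Cy3 and quencher oligos, and their Cy3 fluorescence was imaged in 50 mM Na-HEPES pH 8.0 with 25 mM NaCl, in 2.5 °C steps up to 60 °C. Signals were normalised to Cy3 before quenching and to control constructs. Melting temperature and folding enthalpy were obtained from bootstrapped two-state fits, combined by inverse-variance weighting across four replicates, and the fitted temperatures were then raised by 9.35 °C to match UV melts.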

[2] = melting temperature; fluorescence melt of hairpins on a sequencing array, two-state fit, raised by 9.35 °C to match UV melts; conditions: sodium 0.088 M
How it was run: as §1

| Sequence | folding enthalpy [1] [kcal/mol] | Tm [2] [°C] |
| --- | --- | --- |
| GATCTCAAATGAGATC ((((((....)))))) | -37.8 | 50 |
| GGCGCAGGAAACTGTGCC (((.(((....))).))) | -47.6 | 61.2 |
| GCGGTGCCGAAAGGCCGC (((..(((....)))))) | -19.4 | 62.3 |
| GTGTCCGAAAGGATCCAC ((((((....)))..))) | -10.4 | 32.7 |
| GTCGTCGGAAACGATGGC (.(.(((....))).).) | -25.4 | 46.2 |
| GCATGTGGAAACACGTGC (((.(((....))).))) | -45.4 | 55.6 |
| GTCGTCGAAAGACCGGAC ((((((....)))..))) | -16.9 | 37.4 |
| GACAGTGGAAACACCGTC (((.(((....))).))) | -24.8 | 39.6 |
| CGGTCGGAAACGATCCG ((((((....))).))) | -43.2 | 50.5 |
| GTGGGCGCGAAAGCGCAC (((..(((....)))))) | -16.4 | 67.9 |
| GCGAGCGAAAGCTTTCGC ((((((....)))..))) | -13.2 | 50.3 |
| GATCGTGGAAACGTGATC ((((..(....)..)))) | -17.1 | 37.3 |
| GAATAGGCGAAAGCCTTC (((..(((....)))))) | -8.6 | 29.1 |
| GATCAACCACTTGATC ((((((....)))))) | -32.6 | 42.3 |
| GCCAAAGAAATTTGGC ((((((....)))))) | -34.6 | 54 |
| GATGGGGGAAACCCCGTC ((.((((....)))).)) | -24.7 | 52.7 |
| GTCAGGGCGAAAGCCGAC (((..(((....)))))) | -14.7 | 48.7 |
| GATCTTTTGCAAGATC ((((((....)))))) | -34.8 | 42.8 |
| TATTGGAAACAATA (((((....))))) | -5.94 | 25.5 |
| GCTATTACGAAAGTAAGC (((..(((....)))))) | -13.6 | 30 |
| GATCTGCTTCCAGATC ((((((....)))))) | -33.4 | 48.5 |
| GCGGTGCGAAAGCTCTGC ((.(.((....)).).)) | -20.2 | 54.3 |
| GACCTGGGAAACCAGACC (..((((....))))..) | -10.3 | 24.6 |

| Sequence | folding enthalpy [1] [kcal/mol] | Tm [2] [°C] |
| --- | --- | --- |
| GGCCACCGAAAGGTAGCC (((.(((....))).))) | -38.3 | 57.5 |
| GAGAGAGGAAACTCTCTC (((((((....))))))) | -35.4 | 57.9 |
| GTTACCGGAAACGGTAGC (.(((((....))))).) | -18.9 | 50.4 |
| GTTACCGAAAGGTGCAAC ((((((....)))..))) | -8.88 | 27.3 |
| GCCGGGCGAAAGCTGGGC (((..((....))..))) | -26.3 | 61.2 |
| GAATACGAAAGTATATTC ((((((....)))..))) | -15.9 | 26.8 |
| GTCGGTGGAAACATCGGC (.((.((....)).)).) | -26.2 | 44.4 |
| GAGGAAGGAAACTTCTTC ((.((((....)))).)) | -16.7 | 33.9 |
| GACACAGGAAACTGTGCC (.(((((....))))).) | -14.9 | 45 |
| GTGTAATCGAAAGATCAC (((..(((....)))))) | -23.9 | 33.8 |
| GCAATGCGAAAGCGTGGC ((.(.((....)).).)) | -33.7 | 56.6 |
| GTCTCGCGAAAGCGTGAC (((.(((....))).))) | -28.6 | 60.7 |
| GATCATACGCATGATC ((((((....)))))) | -37 | 48 |
| GATAGTGGAAACACTATC (((((((....))))))) | -47.2 | 54.5 |
| GCCATCGAAAGATGCGGC ((((((....)))..))) | -16.6 | 49.2 |
| GGTTCACCGAAAGGTACC (((..(((....)))))) | -11.9 | 32.2 |
| GGTGCCGGAAACGGTGCC ((..(((....)))..)) | -41.5 | 56.6 |
| GAACGTGGAAACACGCTC ((.((((....)))).)) | -18.2 | 44 |
| GATCCTGCAAGGATC ((((((...)))))) | -39.6 | 68.5 |
| GCTAGCGAAAGCTGAGC ((((((....))).))) | -28.5 | 49.9 |
| GTTGGCGAAAGCCCAAC ((((((....))).))) | -16.3 | 50.7 |
| GCCGCAGGAAACCACGGC ((((..(....)..)))) | -20.4 | 42.1 |
| GCGATGGGAAACCGTTGC ((.(.((....)).).)) | -28.8 | 42.7 |

| Sequence | folding enthalpy [1] [kcal/mol] | Tm [2] [°C] |
| --- | --- | --- |
| GTTGTGGGAAACCGTAAC (((..((....))..))) | -13 | 29.2 |
| GCATCCGGAAACGGATAC (.(((((....))))).) | -16.9 | 39.7 |
| GGGCTAGGAAACTAACCC (((.(((....))).))) | -31.5 | 39.2 |
| GACTTACGAAAGTAGGTC (((.(((....))).))) | -27.5 | 49.3 |
| GATCCCATATGGGATC ((((((....)))))) | -35.3 | 61.8 |
| CGTTTCCGGAAACGGACG (((..(((....)))))) | -17.1 | 49.3 |
| GTATATCGAAAGATTTAC (((.(((....))).))) | -21.8 | 36.4 |
| GGCGTCTCGAAAGAGGCC (((..(((....)))))) | -33.3 | 53 |
| GACGGCGAAAGCCGTGTC ((((((....)))..))) | -9.28 | 63.9 |
| GCGGCTTACCGC ((((....)))) | -26.1 | 61.2 |
| GTCACCGAAAGGTGTGAC ((((((....)))..))) | -11.6 | 42.4 |
| GACAACGGAAACGTTATC ((.((((....)))).)) | -21 | 31.5 |
| GTAGGCGGAAACGCTTGC (.(.(((....))).).) | -11.6 | 30.3 |
| AATGTGAAAACATT (((((....))))) | -15 | 37.8 |
| GCAAGTGGAAACGCTTGC (((((.(....).))))) | -39.1 | 54.9 |
| GATCTTAAATAAGATC ((((((....)))))) | -31.9 | 38.5 |
| GATCCATAAATGGATC ((((((....)))))) | -47.5 | 50.3 |
| GGGGGCGGAAACGCCCTC (.(((((....))))).) | -11.6 | 63.4 |
| GATGAGGCGAAAGCCATC (((..(((....)))))) | -13.1 | 36.3 |
| GGGTAACCGAAAGGTCCC (((..(((....)))))) | -18 | 45.8 |
| GTCACCGAAAGGTTTGAC ((((((....)))..))) | -15.6 | 37.4 |
| GCGAGGAAACTCGC (((((....))))) | -32.6 | 66.4 |
| GATAAAGGAAACTTTGTC ((.((((....)))).)) | -14.1 | 32.2 |

| Sequence | folding enthalpy [1] [kcal/mol] | Tm [2] [°C] |
| --- | --- | --- |
| GATCTGGGCCAGATC ((((((...)))))) | -51.8 | 53.2 |
| GAATCCGGAAACGGATTC (((((((....))))))) | -45.2 | 63.6 |
| GCCGGGCGAAAGCGCAGC ((.(.((....)).).)) | -13.2 | 43.3 |
| GATCCCAACAGGGATC ((((((....)))))) | -36 | 62.4 |
| GTACTCGAAAGAGTGTAC ((((((....)))..))) | -12.6 | 35.9 |
| GCTTTCGAAAGAAAGAGC ((((((....)))..))) | -19.7 | 43.5 |
| GCACTGCGAAAGCTTTGC (((..((....))..))) | -24.5 | 42.9 |
| GCACAATCGAAAGATTGC (((..(((....)))))) | -10.3 | 34.5 |
| GCAGTGCGAAAGCCCCGC ((.(.((....)).).)) | -10.3 | 41.1 |
| GCATGGGGAAACCCGTGC (((.(((....))).))) | -47.5 | 58.7 |
| GTGCTCCGAAAGGATCAC (((.(((....))).))) | -31.9 | 50.2 |
| GGCGATCCGAAAGGAGCC (((..(((....)))))) | -35.4 | 53.9 |
| GAGCGGAAACGCTC (((((....))))) | -27.4 | 69.1 |
| GATCGCAGTCGCGATC ((((((....)))))) | -34.5 | 68.5 |
| GGATCCGGAAACGGACCC ((.((((....)))).)) | -21.2 | 50.4 |
| GCCAGTGGAAACGCTGGC (((((.(....).))))) | -41.8 | 61 |
| GTCTTCTCGAAAGAGGAC (((..(((....)))))) | -17.2 | 33.5 |
| GTTCGCGAAAGCGCGAAC ((((((....)))..))) | -27.4 | 65 |
| GCTAGAACGAAAGTTAGC (((..(((....)))))) | -26.6 | 38.3 |
| GCCATCACGAAAGTGGGC (((..(((....)))))) | -19.4 | 47.2 |
| GTACACGGAAACGTATAC (((.(((....))).))) | -23.8 | 33.6 |
| GACTTGGGAAACCAAGTC (((((((....))))))) | -35.8 | 62.3 |
| GAGCTGGGAAACCAGTTC ((.((((....)))).)) | -24.4 | 47.4 |
